From ChEMBL document CHEMBL1148625, “3-(1,1-dioxo-2H-(1,2,4)-benzothiadiazin-3-yl)-4-hydroxy-2(1H)-quinolinones, potent inhibitors of hepatitis C virus RNA-dependent RNA polymerase” (J Med Chem, 2006) come the findings set out here.

The target in data set [1] is RNA-directed RNA polymerase (Hepacivirus hominis) (UniProt O39930). The data set is described as follows: Inhibitory activity against HCV 3a NS5B RNA at 10 uM.
Data set [2] deals with Genome polyprotein (GB virus-B, UniProt Q69422). The data set is described as follows: Inhibitory activity against virus GBV-B polymerase.
Sequence of Genome polyprotein (Q69422 2275-2864 limits assumed): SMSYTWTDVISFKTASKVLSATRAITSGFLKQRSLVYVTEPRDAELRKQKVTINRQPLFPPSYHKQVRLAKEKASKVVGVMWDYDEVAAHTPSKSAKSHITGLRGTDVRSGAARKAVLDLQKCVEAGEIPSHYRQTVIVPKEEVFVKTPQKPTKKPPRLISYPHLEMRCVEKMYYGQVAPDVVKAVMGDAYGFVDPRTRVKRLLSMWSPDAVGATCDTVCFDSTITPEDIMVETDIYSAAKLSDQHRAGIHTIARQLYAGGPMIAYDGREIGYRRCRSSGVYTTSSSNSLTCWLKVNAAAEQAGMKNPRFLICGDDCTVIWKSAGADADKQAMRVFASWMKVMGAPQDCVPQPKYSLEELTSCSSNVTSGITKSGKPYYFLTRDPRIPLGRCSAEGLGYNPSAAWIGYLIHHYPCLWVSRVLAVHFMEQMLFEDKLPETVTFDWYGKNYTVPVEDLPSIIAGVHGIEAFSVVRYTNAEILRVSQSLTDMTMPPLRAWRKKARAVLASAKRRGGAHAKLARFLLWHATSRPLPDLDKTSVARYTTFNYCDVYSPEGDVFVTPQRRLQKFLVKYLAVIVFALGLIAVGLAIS
The nature of data set [3]: Cmax in Beagle dog at 0.8 mg/kg, iv or 4.0 mg/kg, po. It counts as ADME, organism-based, Canis lupus familiaris. To be noted: in vivo. The method, boiled down:
(§1)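 Single-dose study, with separate intravenous and oral administrations at the listed mg/kg. Plasma concentrations were followed over time, and mean values were derived for Cmax, T1/2, clearance (mL/min/kg), Vdss (L/kg) and oral bioavailability (%).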

A short description of data set [4]: Clearance in Sprague-Dawley rat at 1.3 mg/kg, iv or 3.4 mg/kg, po. The class given is ADME, organism-based. To be noted: in vivo. The method in brief: (§2)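 Single intravenous or oral doses given to Sprague-Dawley rats. Values are reported as means: Cmax (ng/mL), half-life (min), plasma clearance (mL/min/kg), steady-state volume of distribution (L/kg) and oral bioavailability F (%).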

The nature of data set [5]: Oral bioavailability in cynomolgus monkey at 0.8 mg/kg, iv or 4.0 mg/kg, po. To be noted: in vivo. The class given is ADME, organism-based, Macaca fascicularis. The method, boiled down:
as §1

The test system of data set [6] is Hepatitis C virus. The data set is described as follows: Protein binding in Huh7 cells using HCV 1b replicon by a replicon cell assay in presence of HSA and alpha-acid glycoprotein. The class given is functional, organism-based, Hepacivirus hominis. The following applies: genotype 1b, Huh-7.
The target in data set [7] is T1, RNA-directed RNA polymerase (Hepacivirus hominis, UniProt O39930). The data set is described as follows: Inhibitory activity against HCV 2a NS5B RNA polymerase. Set-up: species or system Hepatitis C virus genotype 2.
T1 sequence (O39930 whole entry): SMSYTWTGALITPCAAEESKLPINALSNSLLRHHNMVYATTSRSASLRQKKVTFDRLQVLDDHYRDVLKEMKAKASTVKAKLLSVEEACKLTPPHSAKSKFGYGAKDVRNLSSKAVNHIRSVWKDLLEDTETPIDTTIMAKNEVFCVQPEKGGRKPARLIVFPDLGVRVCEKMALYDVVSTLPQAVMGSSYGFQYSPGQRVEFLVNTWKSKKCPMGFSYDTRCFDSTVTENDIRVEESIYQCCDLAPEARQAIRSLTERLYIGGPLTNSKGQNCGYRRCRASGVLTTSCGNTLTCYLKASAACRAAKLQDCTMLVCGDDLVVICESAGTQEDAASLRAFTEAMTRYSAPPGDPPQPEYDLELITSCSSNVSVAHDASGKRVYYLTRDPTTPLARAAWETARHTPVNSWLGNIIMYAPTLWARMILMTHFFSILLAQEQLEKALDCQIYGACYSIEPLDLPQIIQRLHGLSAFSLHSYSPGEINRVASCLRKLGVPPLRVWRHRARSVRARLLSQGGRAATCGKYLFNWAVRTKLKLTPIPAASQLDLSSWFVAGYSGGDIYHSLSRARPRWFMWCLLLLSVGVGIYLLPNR
The subject of data set [8] is Hepatitis C virus. The data set is described as follows: Protein binding in Huh7 cells using HCV 1b replicon by a replicon cell assay in presence of HSA. The following applies: genotype 1b, Huh-7. It counts as functional, organism-based, Hepacivirus hominis. A general note: In antiviral work, replicon cells carry a viral genome segment that copies itself.
Data set [9] in a line: Half life in Sprague-Dawley rat at 1.3 mg/kg, iv or 3.4 mg/kg, po. The following applies: in vivo. The class given is ADME, organism-based. The method in brief:
as §2

For data set [10], the target named is RNA-directed RNA polymerase (Hepacivirus hominis) (UniProt O39930). The data set is described as follows: Inhibition of HCV RNA replication in Huh7 cells. The class given is functional, cell-based. To be noted: Huh-7. The method in brief: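 Huh-7 subgenomic replicon cells were seeded at 3 × 10³/well in DMEM with 10% FCS, 1% NEAA and 1 mg/mL G418, and allowed 4 h to attach. Eleven 2.5-fold DMSO dilutions were added (final 10,000 to 1.0 nM) and cells incubated 40 h. Neo RNA was measured by TaqMan RT-PCR, normalised to cyclophilin against DMSO controls; n = 8 wells per dilution.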

Data set [11] is described as follows: Oral bioavailability in Beagle dog at 0.8 mg/kg, iv or 4.0 mg/kg, po. The class given is ADME, organism-based, Canis lupus familiaris. The following applies: in vivo. The method in brief:
as §1

Data set [12] in a line: Half life in cynomolgus monkey at 0.8 mg/kg, iv or 4.0 mg/kg, po. It counts as ADME, organism-based, Macaca fascicularis. To be noted: in vivo. The method in brief: as §1
The nature of data set [13]: Volume of distribution in Beagle dog at 0.8 mg/kg, iv or 4.0 mg/kg, po. It counts as ADME, organism-based, Canis lupus familiaris. The following applies: in vivo, read-out: Vdss. The method, boiled down:
as §1

For data set [14], the target named is T1, RNA-directed RNA polymerase. The data set is described as follows: Inhibitory activity against HCV 1b NS5B RNA polymerase. More on the design: species or system Hepatitis C virus subtype 1b. The method in brief:
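Scintillation proximity polymerase assay with HCV NS5B (genotype 1b, J4 strain, Δ21 construct) at 50 or 10 nM. The reaction used [α-33P]GTP and GTP with 5′-biotinylated oligo(rG13)/poly(rC) in 20 mM Tris-Cl pH 7.5 containing MgCl2, KCl, DTT and 0.05% BSA. It ran 2 h at 25 °C, was stopped with an equal volume of 100 mM EDTA, then captured on streptavidin FlashPlates and counted; n = 4.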

Data set [15] in a line: Volume of distribution in Sprague-Dawley rat at 1.3 mg/kg, iv or 3.4 mg/kg, po. It counts as ADME, organism-based. The following applies: in vivo, read-out: Vdss. The method, boiled down:
as §2

For data set [16], the system named is Hepatitis C virus. The data set is described as follows: Protein binding in Huh7 cells using HCV 1b replicon by a replicon cell assay in presence of alpha-acid glycoprotein. The following applies: genotype 1b, Huh-7. The class given is functional, organism-based, Hepacivirus hominis.
Data set [17] in a line: Cmax in Sprague-Dawley rat at 1.3 mg/kg, iv or 3.4 mg/kg, po. The following applies: in vivo. The class given is ADME, organism-based. The method in brief:
as §2

The nature of data set [18]: Half life in Beagle dog at 0.8 mg/kg, iv or 4.0mg/kg, po. The class given is ADME, organism-based, Canis lupus familiaris. Set-up: dose 0.8 mg/kg. The following applies: in vivo. The method, boiled down:
as §1

The nature of data set [19]: Oral bioavailability in Sprague-Dawley rat at 1.3 mg/kg, iv or 3.4 mg/kg, po. The class given is ADME, organism-based. The following applies: in vivo. The method in brief: as §2
Data set [20] addresses Cytochrome P450 2C9 (Homo sapiens, UniProt P11712). The data set is described as follows: Inhibition of CYP2C9 isozyme. It counts as ADME.
The target in data set [21] is Cytochrome P450 3A4 (Homo sapiens, UniProt P08684). The data set is described as follows: Effect on CYP3A4 induction. The class given is ADME.
Sequence of Cytochrome P450 3A4 (P08684 whole entry): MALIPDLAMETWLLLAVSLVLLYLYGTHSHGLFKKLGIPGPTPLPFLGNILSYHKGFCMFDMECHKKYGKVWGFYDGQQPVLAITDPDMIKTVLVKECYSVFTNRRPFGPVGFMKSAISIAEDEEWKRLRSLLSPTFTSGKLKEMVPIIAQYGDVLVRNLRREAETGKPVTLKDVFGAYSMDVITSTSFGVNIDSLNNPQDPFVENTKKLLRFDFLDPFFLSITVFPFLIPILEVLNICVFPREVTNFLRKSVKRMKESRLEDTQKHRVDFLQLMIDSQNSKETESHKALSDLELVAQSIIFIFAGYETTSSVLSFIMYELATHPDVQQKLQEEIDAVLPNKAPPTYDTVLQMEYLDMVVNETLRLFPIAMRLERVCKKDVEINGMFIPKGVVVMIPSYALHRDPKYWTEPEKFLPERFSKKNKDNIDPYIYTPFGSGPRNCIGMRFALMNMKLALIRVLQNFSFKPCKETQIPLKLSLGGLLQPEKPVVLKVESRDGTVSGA
Data set [22] can be described thus: Volume of distribution in cynomolgus monkey at 0.8 mg/kg, iv or 4.0 mg/kg, po. It counts as ADME, organism-based, Macaca fascicularis. The following applies: in vivo, read-out: Vdss. The method, boiled down:
as §1

Data set [23] can be described thus: Cmax in cynomolgus monkey at 0.8 mg/kg, iv or 4.0 mg/kg, po. It counts as ADME, organism-based, Macaca fascicularis. The following applies: in vivo. The method, boiled down: as §1
The subject of data set [24] is Hepatitis C virus. The data set is described as follows: Protein binding in Huh7 cells using HCV 1b replicon by a replicon cell assay. The following applies: genotype 1b, Huh-7. The class given is functional, organism-based, Hepacivirus hominis. The method, boiled down: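 Replicon assay in Huh-7 cells run with α-acid glycoprotein, human serum albumin, or both added to the medium, to assess the effect of plasma protein binding on cellular activity.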

Bounds are passed on as bounds.

By inhibition is commonly meant how much of the control response was suppressed. What is called IC50 is the concentration that inhibits the measured activity by half. As a reminder, the Cmax is the maximum level reached in the sampled fluid or tissue. What is called bioavailability is dose-corrected exposure relative to a reference, in per cent. A word on the EC50: it is the concentration at which the effect is half-maximal. A word on the half-life: it is the time needed for the level to fall by half in the phase considered. By EC90 is commonly meant the concentration at which the effect reaches the 90% level.

Sequence of RNA-directed RNA polymerase (Hepacivirus hominis) (O39930 1-591): as the sequence (O39930 whole entry) above
Sequence of Cytochrome P450 2C9 (P11712 whole entry): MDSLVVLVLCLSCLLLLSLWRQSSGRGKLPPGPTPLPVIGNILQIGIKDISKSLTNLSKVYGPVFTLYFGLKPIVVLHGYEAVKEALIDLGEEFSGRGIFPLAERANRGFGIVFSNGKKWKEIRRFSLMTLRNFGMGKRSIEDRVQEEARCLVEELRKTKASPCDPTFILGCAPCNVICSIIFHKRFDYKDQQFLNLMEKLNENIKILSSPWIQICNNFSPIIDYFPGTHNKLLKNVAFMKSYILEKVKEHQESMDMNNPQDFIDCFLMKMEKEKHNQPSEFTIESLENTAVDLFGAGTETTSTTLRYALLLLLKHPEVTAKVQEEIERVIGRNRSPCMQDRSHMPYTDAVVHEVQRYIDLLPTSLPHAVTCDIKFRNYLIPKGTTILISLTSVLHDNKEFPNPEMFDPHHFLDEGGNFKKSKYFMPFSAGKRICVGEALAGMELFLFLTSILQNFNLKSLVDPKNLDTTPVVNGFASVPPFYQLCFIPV

In the case of `O=c1c(C2=Nc3ccccc3S(=O)(=O)N2)c(O)c2cc(F)ccc2n1CCC1CC1`, the inhibition in data set [1] is 60%. The IC50 in data set [2] is over 50 µM; in data set [7], 0.013 µM; in data set [14], 0.01 µM; in data set [20], 1 µM. Besides, the figures for the Cmax in [3], in data set [17] and in data set [23] were 4460 ng/mL, 4140 ng/mL and 5440 ng/mL, respectively. In addition, the clearance in [4] was determined as 1.4 mL/min/kg. Besides, the bioavailability in [5] is over 53%; in [11], over 35%; in data set [19], 44%. Further, the EC50 in [6] was over 20 µM; in [8], 13 µM; in data set [16], 0.18 µM; in data set [24] it was 0.038 µM. Besides, the half-life in data set [9] was found to be 3.04 h; in [12], 1.61 h; in data set [18], 1.72 h. The compound also yielded an EC90 in [10] of 0.207 µM. Further, the Vd in data set [13] is 0.15 L/kg; in data set [15], 0.36 L/kg; in data set [22], 0.11 L/kg. Besides, the result in data set [21] was Active.
